Data: ChEMBL document CHEMBL1148435, “N,N-dialkyl-4-[(8-azabicyclo[3.2.1]-oct-3-ylidene)phenylmethyl]benzamides, potent, selective delta opioid agonists” (Bioorg Med Chem Lett, 2004)

Legend:
Mus musculus = test: Antinociceptive activity was assessed using the mouse abdominal irritant test (MAIT), at a dose of 150 uM/Kg (po); format: functional, Abdomen
Summary of the method: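 Mice were dosed orally, 15 mice per compound, in the abdominal irritant test for antinociception, and watched for convulsions.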

[1] = target: T1, Delta-type opioid receptor (Homo sapiens, UniProt P41143); test: Effective concentration against stimulation of [35S]GTP-gamma-S, binding in CHO cells transfected with the human opioid receptor delta 1; format: functional, cell-based
Summary of the method: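 Agonist function was read as compound-stimulated [35S]GTPγS binding in CHO cells transfected with the human δ opioid receptor. The method was adapted from one used for bradykinin receptor signal transduction.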

[2] = target: T1, Delta-type opioid receptor; test: Binding affinity for delta opioid receptor
[3] = target: T1, Delta-type opioid receptor; test: Efficacy relative to stimulation of [35S]GTP-gamma-S, binding by SNC80 was calculated for human delta opioid receptor; format: functional
Mu-type opioid receptor = Mu-type opioid receptor (Homo sapiens, UniProt P35372); test: Binding affinity for mu opioid receptor
Sequence of Mu-type opioid receptor (P35372 whole entry): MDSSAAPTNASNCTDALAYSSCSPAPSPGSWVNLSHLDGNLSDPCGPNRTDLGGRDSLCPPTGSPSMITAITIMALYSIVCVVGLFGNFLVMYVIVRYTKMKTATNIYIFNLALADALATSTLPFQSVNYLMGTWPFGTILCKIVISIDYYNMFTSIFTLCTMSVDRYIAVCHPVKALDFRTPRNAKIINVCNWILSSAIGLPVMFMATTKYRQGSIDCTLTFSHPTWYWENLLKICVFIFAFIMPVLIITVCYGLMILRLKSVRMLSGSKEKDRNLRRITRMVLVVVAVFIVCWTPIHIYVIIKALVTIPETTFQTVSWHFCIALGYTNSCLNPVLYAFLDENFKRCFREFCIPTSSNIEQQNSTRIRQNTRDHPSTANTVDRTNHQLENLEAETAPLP

T1 sequence (P41143 whole entry): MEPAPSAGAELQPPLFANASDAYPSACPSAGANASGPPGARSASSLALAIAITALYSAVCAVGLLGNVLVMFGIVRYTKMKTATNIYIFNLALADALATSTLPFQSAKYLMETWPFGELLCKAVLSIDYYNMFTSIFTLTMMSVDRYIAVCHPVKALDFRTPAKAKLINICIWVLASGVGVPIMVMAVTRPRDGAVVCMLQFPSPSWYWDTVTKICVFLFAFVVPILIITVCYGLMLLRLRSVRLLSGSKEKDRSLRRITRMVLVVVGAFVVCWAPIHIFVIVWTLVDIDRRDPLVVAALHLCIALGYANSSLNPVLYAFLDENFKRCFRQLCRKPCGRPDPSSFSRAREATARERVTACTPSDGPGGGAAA

SMILES | Inhibition (Mus musculus) | EC50 [1] | Ki [2] | Relative efficacy [3] | Ki (Mu-type opioid receptor)
CCN(CC)C(=O)c1ccc(/C(=C2/C[C@H]3CC[C@@H](C2)N3CCc2ccccc2)c2ccccc2)cc1 | 90% | 1390 nM | 42.1 nM | 0.88 | 317 nM
CCN(CC)C(=O)c1ccc(/C(=C2/C[C@H]3CC[C@@H](C2)N3)c2ccccc2)cc1 | 86.7% | 53 nM | 0.36 nM | 1 | 2310 nM
CCN(CC)C(=O)c1ccc(C(=C2CC3CCC(C2)N3CCCc2ccccc2)c2ccccc2)cc1 | 13.3% | 112 nM | 0.56 nM | 0.88 | 104 nM
CCN(CC)C(=O)c1ccc(/C(=C2\C[C@H]3CC[C@@H](C2)N3)c2ccccc2)cc1 | 86.7% | 1.8 nM | 0.023 nM | 1.02 | 855 nM
CCN(CC)C(=O)c1ccc(/C(=C2\C[C@H]3CC[C@@H](C2)N3CCc2ccccc2)c2ccccc2)cc1 | 100% | 34 nM | 0.24 nM | 0.82 | 72.3 nM
CCN(CC)C(=O)c1ccc(C(=C2CC3CCC(C2)N3CCc2c[nH]c3ccccc23)c2ccccc2)cc1 | – | 16 nM | 3.48 nM | 0.91 | 337 nM
CCN(CC)C(=O)c1ccc(C(=C2CC3CCC(C2)N3CCc2ccc(F)cc2)c2ccccc2)cc1 | 26.7% | 27 nM | 2.62 nM | 0.76 | 393 nM
CCN(CCO)C(=O)c1ccc(C(=C2CC3CCC(C2)N3CCc2ccccc2)c2ccccc2)cc1 | – | 548 nM | 3.2 nM | 0.77 | 291 nM
C=CCN1[C@@H]2CC[C@H]1C/C(=C(/c1ccccc1)c1ccc(C(=O)N(CC)CC)cc1)C2 | 100% | 177 nM | 0.32 nM | 0.83 | 4400 nM
CCCN1C2CCC1CC(=C(c1ccccc1)c1ccc(C(=O)N(CC)CC)cc1)C2 | 93.3% | 43 nM | 0.39 nM | 0.87 | 289 nM
CCN(CC)C(=O)c1ccc(C(=C2CC3CCC(C2)N3CCOc2ccccc2)c2ccccc2)cc1 | – | 623 nM | 0.38 nM | 0.84 | 630 nM
CCN(CC)C(=O)c1ccc(C(=C2CC3CCC(C2)N3CCc2ccccc2)c2cccc(OC)c2)cc1 | – | 218 nM | 1.36 nM | 0.8 | 417 nM
CCN(CC)C(=O)c1ccc(C(=C2CC3CCC(C2)N3CCC2CCCCC2)c2ccccc2)cc1 | – | 228 nM | 1.36 nM | 0.92 | 451 nM
CCN(CC)C(=O)c1ccc(C(=C2CC3CCC(C2)N3CC(=O)c2ccccc2)c2ccccc2)cc1 | – | 173 nM | 6.31 nM | 0.68 | 9640 nM
CCN(CC)C(=O)c1ccc(C(=C2CC3CCC(C2)N3C)c2cccc(O)c2)cc1 | – | 3 nM | 0.6 nM | 0.87 | 727 nM
CCN(CC)C(=O)c1ccc(/C(=C2\C[C@H]3CC[C@@H](C2)N3C)c2ccccc2)cc1 | 80% | 153 nM | 5.7 nM | 0.87 | 2910 nM

SMILES | Inhibition (Mus musculus) | EC50 [1] | Ki [2] | Relative efficacy [3] | Ki (Mu-type opioid receptor)
CCN(CC)C(=O)c1ccc(C(=C2CC3CCC(C2)N3C)c2cccc(OC)c2)cc1 | – | 65 nM | 5.9 nM | 0.87 | 693 nM
CCN(CC)C(=O)c1ccc(C(=C2CC3CCC(C2)N3Cc2ccc3c(c2)OCO3)c2ccccc2)cc1 | 40% | 0.2 nM | 0.01 nM | – | 22.4 nM
O=C(c1ccc(C(=C2CC3CCC(C2)N3CCc2ccccc2)c2ccccc2)cc1)N1CCCC1 | – | 1460 nM | 24.1 nM | 0.86 | 276 nM
CCN(CC)C(=O)c1ccc(C(=C2CC3CCC(C2)N3C)c2ccc(OC)cc2)cc1 | – | 27 nM | 3.5 nM | 0.85 | 1500 nM
CCN(CC)C(=O)c1ccc(C(=C2CC3CCC(C2)N3)c2ccc(O)cc2)cc1 | 26.7% | 5 nM | 0.58 nM | 0.96 | 442 nM
C=C(C)CN(CC)C(=O)c1ccc(/C(=C2\C[C@H]3CC[C@@H](C2)N3CCc2ccccc2)c2ccccc2)cc1 | 33% | 1080 nM | 2.94 nM | 0.9 | 229 nM
CCN(CC)C(=O)c1ccc(C(=C2CC3CCC(C2)N3CCc2cccs2)c2ccccc2)cc1 | – | 1350 nM | 13.1 nM | 0.78 | 1280 nM
COCCN(CCOC)C(=O)c1ccc(C(=C2CC3CCC(C2)N3CCc2ccccc2)c2ccccc2)cc1 | – | 403 nM | 16.6 nM | 0.71 | 294 nM
CCN(CC)C(=O)c1ccc(C(=C2CC3CCC(C2)N3C)c2ccc(O)cc2)cc1 | – | 9 nM | 1.89 nM | 0.86 | 194 nM
CC(C)N(C(=O)c1ccc(C(=C2CC3CCC(C2)N3CCc2ccccc2)c2ccccc2)cc1)C(C)C | – | 5040 nM | 49 nM | 0.92 | 103 nM
CCCN(CCC)C(=O)c1ccc(C(=C2CC3CCC(C2)N3CCc2ccccc2)c2ccccc2)cc1 | – | 3560 nM | 7.39 nM | 0.82 | 644 nM
CC1CCCC(C)N1C(=O)c1ccc(/C(=C2\C[C@H]3CC[C@@H](C2)N3CCc2ccccc2)c2ccccc2)cc1 (stereo partly specified) | – | 10000 nM | 11 nM | – | 571 nM
O=C(c1ccc(C(=C2CC3CCC(C2)N3CCc2ccccc2)c2ccccc2)cc1)N1CCOCC1 | – | 350 nM | 35.2 nM | 0.76 | 237 nM
CCN(CC)C(=O)c1ccc(/C(=C2/C[C@H]3CC[C@@H](C2)N3C)c2ccccc2)cc1 | 90% | 149 nM | 4.5 nM | 0.85 | 9730 nM
C=CCN1[C@@H]2CC[C@H]1C/C(=C(\c1ccccc1)c1ccc(C(=O)N(CC)CC)cc1)C2 | 100% | 0.5 nM | 0.025 nM | 1.05 | 322 nM
